For nine compounds, MIC and ED50 results are on record in ChEMBL document CHEMBL1126799, “Synthesis of antimicrobial agents. 5. In vivo metabolism of 7-(4-hydroxypiperazin-1-yl)quinolones” (1993).

In brackets after ≈: the same amount, converted by molar mass.

One assay deals with Bacillus subtilis. The experiment in a line: Tested in vitro against Bacillus subtilis ATCC 6633 by agar dilution method. The assay is classed as functional. The gist of the method:
(§1)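 MIC by 2-fold agar dilution on Mueller–Hinton agar (footnote says sensitivity test agar).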

The subject of assay [1] is Staphylococcus epidermidis. The experiment in a line: Tested in vitro against Staphylococcus epidermidis IAM12896 by agar dilution method. The assay is classed as functional. The gist of the method: as §1
In general terms: In agar dilution, organisms are placed on agar that contains the substance at set levels.

The next assay concerns Proteus vulgaris. The experiment in a line: Tested in vitro against Proteus vulgaris OX-19 by agar dilution method. The assay is classed as functional. The gist of the method: as §1
Assay [2] concerns Staphylococcus aureus. Kind of assay: Tested in vitro against Staphylococcus aureus IID803 by agar dilution method. The assay is classed as functional. The gist of the method:
as §1

Another assay deals with Salmonella typhimurium. Kind of assay: Tested in vitro against Salmonella Typhimurium IID971 by agar dilution method. The assay is classed as functional, Salmonella enterica subsp. enterica serovar Typhimurium. To be noted: Salmonella enterica. The gist of the method: as §1
Assay [3] relates to Staphylococcus aureus. The experiment in a line: Tested in vitro against Staphylococcus aureus FDA209P JC-1 by agar dilution method. The assay is classed as functional. The gist of the method: as §1
The test system of assay [4] is Pseudomonas aeruginosa. Kind of assay: Tested in vitro against Pseudomonas aeruginosa E-2 by agar dilution method. The assay is classed as functional. The gist of the method: as §1
A further assay relates to Serratia marcescens. The experiment in a line: Tested in vitro against Serratia marcescens IAM1184 by agar dilution method. The assay is classed as functional. The gist of the method: as §1
Assay [5] has as its system Staphylococcus aureus. The experiment in a line: Tested in vivo against Staphylococcus aureus IID803 in mice after peroral dose of drug with 0.5% sodium carboxy methyl cellulose. The assay is classed as functional. To be noted: po. The gist of the method: (§2)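 Mice infected, then given compound orally 1 h post-infection as a suspension in 0.5% sodium CMC. ED50 calculated from cumulative mortality on day 7 post-infection by shortened Weil method.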

For a further assay, the system named is Escherichia coli. The experiment in a line: Tested in vitro against Escherichia coli NIHJ JC-2 by agar dilution method. The assay is classed as functional. The gist of the method:
as §1

Another assay relates to Klebsiella pneumoniae. The experiment in a line: Tested in vitro against Klebsiella pneumoniae PCI-602 by agar dilution method. The assay is classed as functional. The gist of the method: as §1
For assay [6], the system named is Pseudomonas aeruginosa. The experiment in a line: Tested in vivo against Pseudomonas aeruginosa E-2 in mice after peroral dose of drug with 0.5% sodium carboxy methyl cellulose. The assay is classed as functional. To be noted: po. The gist of the method: as §2
Assay [7] relates to Pseudomonas aeruginosa. The experiment in a line: Tested in vitro against Pseudomonas aeruginosa IFO3445 by agar dilution method. The assay is classed as functional. The gist of the method: as §1

`CC1COc2c(N3CCN(C)CC3)c(F)cc3c(=O)c(C(=O)O)cn1c23` (stereo unspecified) [OFLOXACIN]: the MIC in the assay on Bacillus subtilis is 0.2 µg/mL (≈ 0.553 µM); in assay [1], 0.78 µg/mL (≈ 2.16 µM); in the assay on Proteus vulgaris it was 0.1 µg/mL (≈ 0.277 µM); in the assay on Staphylococcus aureus [2], 0.78 µg/mL (≈ 2.16 µM); in the assay with Salmonella typhimurium it was 0.1 µg/mL (≈ 0.277 µM); against Staphylococcus aureus [3], 0.39 µg/mL (≈ 1.08 µM). Also, the MIC against Pseudomonas aeruginosa [4] amounted to 3.13 µg/mL (≈ 8.66 µM); against Serratia marcescens it was 0.78 µg/mL (≈ 2.16 µM); against Escherichia coli it was 0.2 µg/mL (≈ 0.553 µM); in the assay with Klebsiella pneumoniae, 0.1 µg/mL (≈ 0.277 µM); in the assay on Pseudomonas aeruginosa [7] it was 3.13 µg/mL (≈ 8.66 µM). Moreover, the ED50 in the assay with Staphylococcus aureus [5] stood at 8.84 mg/kg; in the assay on Pseudomonas aeruginosa [6], 54.5 mg/kg.
Regarding `CC1CN(c2c(F)cc3c(=O)c(C(=O)O)cn(C4CC4)c3c2F)CCN1O` (stereo unspecified), the MIC against Bacillus subtilis was 0.025 µg/mL (≈ 0.0659 µM); in assay [1] it was 0.78 µg/mL (≈ 2.06 µM); in the assay on Proteus vulgaris, 0.1 µg/mL (≈ 0.264 µM); with Staphylococcus aureus [2], 0.2 µg/mL (≈ 0.527 µM); with Salmonella typhimurium it was 0.05 µg/mL (≈ 0.132 µM); in the assay with Staphylococcus aureus [3], 0.39 µg/mL (≈ 1.03 µM). The MIC against Pseudomonas aeruginosa [4] amounted to 3.13 µg/mL (≈ 8.25 µM); against Serratia marcescens it was 0.78 µg/mL (≈ 2.06 µM); in the assay on Escherichia coli, 0.1 µg/mL (≈ 0.264 µM); with Klebsiella pneumoniae it was 0.025 µg/mL (≈ 0.0659 µM); against Pseudomonas aeruginosa [7], 3.13 µg/mL (≈ 8.25 µM). The ED50 was found to be 1.67 mg/kg in the assay on Staphylococcus aureus [5] and 22.9 mg/kg in the assay on Pseudomonas aeruginosa [6].
`CC1CN(c2c(F)cc3c(=O)c(C(=O)O)cn(C4CC4)c3c2F)CCN1` (stereo unspecified): the MIC was 0.05 µg/mL (≈ 0.138 µM) against Bacillus subtilis; 0.78 µg/mL (≈ 2.15 µM) in assay [1]; 0.05 µg/mL (≈ 0.138 µM) in the assay on Proteus vulgaris; 0.2 µg/mL (≈ 0.55 µM) in the assay on Staphylococcus aureus [2]; 0.025 µg/mL (≈ 0.0688 µM) against Salmonella typhimurium; 0.39 µg/mL (≈ 1.07 µM) with Staphylococcus aureus [3]. Moreover, the MIC against Pseudomonas aeruginosa [4] is 1.56 µg/mL (≈ 4.29 µM); in the assay with Serratia marcescens it was 0.39 µg/mL (≈ 1.07 µM); in the assay on Escherichia coli, 0.05 µg/mL (≈ 0.138 µM); with Klebsiella pneumoniae, 0.0125 µg/mL (≈ 0.0344 µM); against Pseudomonas aeruginosa [7] it was 1.56 µg/mL (≈ 4.29 µM). Moreover, the ED50 with Staphylococcus aureus [5] amounted to 2.21 mg/kg; with Pseudomonas aeruginosa [6] it was 8.84 mg/kg.
Consider `O=C(O)c1cn(C2CC2)c2c(F)c(N3CCNCC3)c(F)cc2c1=O`, for which the MIC stood at 0.1 µg/mL (≈ 0.286 µM) in the assay with Bacillus subtilis; 0.78 µg/mL (≈ 2.23 µM) in assay [1]; 0.05 µg/mL (≈ 0.143 µM) with Proteus vulgaris; 0.39 µg/mL (≈ 1.12 µM) in the assay with Staphylococcus aureus [2]; 0.025 µg/mL (≈ 0.0716 µM) against Salmonella typhimurium; 0.2 µg/mL (≈ 0.573 µM) with Staphylococcus aureus [3]. The MIC in the assay on Pseudomonas aeruginosa [4] was 0.78 µg/mL (≈ 2.23 µM); in the assay on Serratia marcescens, 0.39 µg/mL (≈ 1.12 µM); against Escherichia coli, 0.05 µg/mL (≈ 0.143 µM); against Klebsiella pneumoniae, 0.025 µg/mL (≈ 0.0716 µM); in the assay on Pseudomonas aeruginosa [7], 0.78 µg/mL (≈ 2.23 µM). In addition, the ED50 with Staphylococcus aureus [5] is 5.82 mg/kg; with Pseudomonas aeruginosa [6] it was 6.7 mg/kg.
With `CC1CN(c2c(F)cc3c(=O)c(C(=O)O)cn(C4CC4)c3c2F)CC(C)N1` (stereo unspecified), the MIC in the assay on Bacillus subtilis came out at 0.1 µg/mL (≈ 0.265 µM); in [1] it was 0.78 µg/mL (≈ 2.07 µM); in the assay on Proteus vulgaris it was 0.1 µg/mL (≈ 0.265 µM); with Staphylococcus aureus [2] it was 0.39 µg/mL (≈ 1.03 µM); in the assay with Salmonella typhimurium, 0.1 µg/mL (≈ 0.265 µM); against Staphylococcus aureus [3], 0.39 µg/mL (≈ 1.03 µM). The minimal inhibitory concentration (MIC) in the assay on Pseudomonas aeruginosa [4] amounted to 3.13 µg/mL (≈ 8.29 µM); in the assay with Serratia marcescens, 0.78 µg/mL (≈ 2.07 µM); against Escherichia coli it was 0.1 µg/mL (≈ 0.265 µM); against Klebsiella pneumoniae, 0.025 µg/mL (≈ 0.0662 µM); in the assay on Pseudomonas aeruginosa [7] it was 3.13 µg/mL (≈ 8.29 µM). The ED50 in the assay with Staphylococcus aureus [5] is 2.21 mg/kg; with Pseudomonas aeruginosa [6], 11.7 mg/kg.
Consider `O=C(O)c1cn(C2CC2)c2c(F)c(N3CCN(O)CC3)c(F)cc2c1=O`, for which the MIC with Bacillus subtilis is 0.05 µg/mL (≈ 0.137 µM); in assay [1] it was 0.78 µg/mL (≈ 2.14 µM); with Proteus vulgaris, 0.05 µg/mL (≈ 0.137 µM); against Staphylococcus aureus [2] it was 0.39 µg/mL (≈ 1.07 µM); with Salmonella typhimurium, 0.025 µg/mL (≈ 0.0684 µM); against Staphylococcus aureus [3], 0.39 µg/mL (≈ 1.07 µM). Besides, the minimum inhibitory concentration (MIC) against Pseudomonas aeruginosa [4] worked out at 1.56 µg/mL (≈ 4.27 µM); with Serratia marcescens it was 0.78 µg/mL (≈ 2.14 µM); in the assay on Escherichia coli it was 0.1 µg/mL (≈ 0.274 µM); in the assay with Klebsiella pneumoniae, 0.025 µg/mL (≈ 0.0684 µM); against Pseudomonas aeruginosa [7], 1.56 µg/mL (≈ 4.27 µM). For the same compound, the values for the ED50 in the assay on Staphylococcus aureus [5] and in the assay on Pseudomonas aeruginosa [6] were 3.34 mg/kg and 4.81 mg/kg, respectively.
As for `CC1CN(c2c(F)cc3c(=O)c(C(=O)O)cn(C4CC4)c3c2F)CC(C)N1O` (stereo unspecified), the MIC came to 0.05 µg/mL (≈ 0.127 µM) in the assay with Bacillus subtilis; 0.39 µg/mL (≈ 0.991 µM) in assay [1]; 0.39 µg/mL (≈ 0.991 µM) in the assay on Proteus vulgaris; 0.2 µg/mL (≈ 0.508 µM) in the assay with Staphylococcus aureus [2]; 0.78 µg/mL (≈ 1.98 µM) in the assay on Salmonella typhimurium; 0.2 µg/mL (≈ 0.508 µM) against Staphylococcus aureus [3]. In addition, the MIC worked out at 12.5 µg/mL (≈ 31.8 µM) against Pseudomonas aeruginosa [4]; 6.25 µg/mL (≈ 15.9 µM) with Serratia marcescens; 0.78 µg/mL (≈ 1.98 µM) in the assay on Escherichia coli; 0.1 µg/mL (≈ 0.254 µM) with Klebsiella pneumoniae; 12.5 µg/mL (≈ 31.8 µM) with Pseudomonas aeruginosa [7]. Moreover, the ED50 turned out to be 1.67 mg/kg with Staphylococcus aureus [5] and 35.4 mg/kg in the assay on Pseudomonas aeruginosa [6].
Consider `CCn1cc(C(=O)O)c(=O)c2cc(F)c(N3CCNCC3)cc21` [NORFLOXACIN], for which the MIC is 0.39 µg/mL (≈ 1.22 µM) in the assay with Bacillus subtilis; 3.13 µg/mL (≈ 9.8 µM) in assay [1]; 0.2 µg/mL (≈ 0.626 µM) in the assay with Proteus vulgaris; 1.56 µg/mL (≈ 4.89 µM) against Staphylococcus aureus [2]; 0.1 µg/mL (≈ 0.313 µM) against Salmonella typhimurium; 0.39 µg/mL (≈ 1.22 µM) against Staphylococcus aureus [3]. The MIC with Pseudomonas aeruginosa [4] is 3.13 µg/mL (≈ 9.8 µM); against Serratia marcescens it was 0.78 µg/mL (≈ 2.44 µM); against Escherichia coli, 0.39 µg/mL (≈ 1.22 µM); with Klebsiella pneumoniae, 0.1 µg/mL (≈ 0.313 µM); in the assay on Pseudomonas aeruginosa [7], 3.13 µg/mL (≈ 9.8 µM). In addition, the ED50 is 91.7 mg/kg in the assay on Staphylococcus aureus [5] and 107 mg/kg in the assay with Pseudomonas aeruginosa [6].
As for `O=C(O)c1cn(C2CC2)c2cc(N3CCNCC3)c(F)cc2c1=O` [CIPROFLOXACIN], the MIC is 0.1 µg/mL (≈ 0.302 µM) in the assay with Bacillus subtilis; 1.56 µg/mL (≈ 4.71 µM) in assay [1]; 0.05 µg/mL (≈ 0.151 µM) in the assay on Proteus vulgaris; 0.78 µg/mL (≈ 2.35 µM) in the assay with Staphylococcus aureus [2]; 0.025 µg/mL (≈ 0.0754 µM) with Salmonella typhimurium; 0.39 µg/mL (≈ 1.18 µM) in the assay with Staphylococcus aureus [3]. In addition, the MIC was determined as 0.78 µg/mL (≈ 2.35 µM) in the assay on Pseudomonas aeruginosa [4], 0.39 µg/mL (≈ 1.18 µM) in the assay with Serratia marcescens, 0.025 µg/mL (≈ 0.0754 µM) in the assay on Klebsiella pneumoniae and 0.78 µg/mL (≈ 2.35 µM) in the assay with Pseudomonas aeruginosa [7]. Moreover, the ED50 was 35.4 mg/kg in the assay on Staphylococcus aureus [5] and 30.8 mg/kg in the assay on Pseudomonas aeruginosa [6].

By MIC is commonly meant the least concentration at which growth counts as inhibited. By ED50 is commonly meant the midpoint of the dose-response relation.
